Data: ChEMBL document CHEMBL1141177, “The novel L- and D-amino acid derivatives of hydroxyurea and hydantoins: synthesis, X-ray crystal structure study, and cytostatic and antiviral activity evaluations” (J Med Chem, 2005)
≈ marks a conversion by molar mass, not a printed value.

Tests used:
[1] = test system: Cytomegalovirus; assay: Effective concentration to reduce plaque formation of Cytomegalovirus AD-169 strain in human embryonic lung cell cultures; type: functional, organism-based; settings: Human betaherpesvirus 5, lung
Summary of the method: (§1)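 Plaque reduction assay in human embryonic lung (HEL) cell cultures, virus input 100 plaque forming units. Viruses: CMV strains AD-169 and Davis, VZV TK+ strain OKA and TK− strain 07/1. EC50 is the concentration that reduces virus plaque formation by 50%.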

[2] = test system: Cytomegalovirus; assay: Effective concentration of the compound to reduce plaque-formation of Cytomegalovirus davis strain in human embryonic lungcell cultures; type: functional, organism-based; settings: Human betaherpesvirus 5; summary of the method: as §1
[3] = test system: HEL; assay: Minimum cytotoxic concentration of compound that causes alteration of cell morphology in human embryonic lung cells; type: functional
Summary of the method: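 Human embryonic lung (HEL) cells were examined microscopically. MCC is the minimum concentration that causes a detectable alteration of cell morphology.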

[4] = Effective concentration required to reduce plaque formation by Davis strain of CMV virus in Human embryonic lung cells; type: functional, cell-based; summary of the method: as §1
[5] = Effective concentration required to reduce plaque formation by AD-169 strain of CMV virus in Human embryonic lung cells; type: functional, cell-based; summary of the method: as §1
[6] = test system: HEL; assay: Cytotoxic concentration to reduce the 50% cell growth of human embryonic lung cells; type: functional
[7] = test system: WI-38; assay: Inhibition of normal human fibroblast cell line (WI 38) growth; type: functional, cell-based
Summary of the method: (§2)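 Monolayers in DMEM with 10% FBS, 2 mM L-glutamine, penicillin/streptomycin, 37 °C, 5% CO2. Cells seeded on day 0, then compounds added in 5- and 10-fold dilutions (10^-8–10^-4 M) for 72 h. MTT read-out at 570 nm. Percent growth calculated relative to time-zero and untreated OD. Quadruplicates in three experiments; IC50 by linear interpolation, highest concentration reported as ">" when not reached.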

[8] = test system: HEp-2; assay: Inhibition of laryngeal carcinoma cell line (Hep-2) growth; type: functional, cell-based; settings: Homo sapiens; summary of the method: as §2
[9] = test system: MIA PaCa-2; assay: Inhibition of pancreatic carcinoma cell line (MiaPaCa-2) growth; type: functional, cell-based; settings: Homo sapiens; summary of the method: as §2
[10] = test system: Human alphaherpesvirus 3; assay: Effective concentration of compound required to reduce plaque formation by OKA strain of thymidine kinase positive VZ virus TK+ in human embryonic lung cells; type: functional, organism-based; settings: Human alphaherpesvirus 3, lung
[11] = test system: MOLT-4; assay: Inhibition of human T-lymphocyte cell line (Molt4/C8) growth; type: functional, cell-based
[12] = test system: Human alphaherpesvirus 3; assay: Reduction of plaque formation by VZV07/1 strain of thymidine kinase(TK-) deficient VZ virus in human embryonic lung cells; type: functional, organism-based; settings: Human alphaherpesvirus 3, lung
[13] = test system: L1210; assay: Inhibition of murine leukemia cells (L1210) growth; type: functional, cell-based; settings: Mus musculus
[14] = test system: HeLa; assay: Inhibition of cervical carcinoma cell line (HeLa) growth; type: functional, cell-based; settings: Homo sapiens; summary of the method: as §2
[15] = test system: MCF7; assay: Inhibition of breast carcinoma cell line (MCF-7) growth; type: functional, cell-based; settings: Homo sapiens; summary of the method: as §2
[16] = test system: SW-620; assay: Inhibition of colon carcinoma cell line (SW 620) growth; type: functional, cell-based; settings: Homo sapiens; summary of the method: as §2
[17] = Homo sapiens, HEL, read-out: CC50

| SMILES | EC50 [1] [µg/mL] | EC50 [2] [µg/mL] | MCC [3] [µg/mL] | EC50 [4] [µg/mL] | EC50 [5] [µg/mL] | CC50 [6] [µg/mL] | CC50 [6, 17] [µg/mL] | IC50 [7] [µM] | IC50 [8] [µM] | IC50 [9] [µM] | EC50 [10] [µg/mL] | IC50 [11] [µM] | EC50 [12] [µg/mL] | IC50 [13] [µM] | IC50 [14] [µM] | IC50 [15] [µM] | IC50 [16] [µM] |
| --- | --- | --- | --- | --- | --- | --- | --- | --- | --- | --- | --- | --- | --- | --- | --- | --- | --- |
| Nc1nc2c(ncn2COC(CO)CO)c(=O)[nH]1 [GANCICLOVIR] | 0.24 (≈ 0.94 µM) | 0.34 (≈ 1.33 µM) | > 400 | 0.34 (≈ 1.33 µM) | 0.24 (≈ 0.94 µM) | – | – | – | – | – | – | – | – | – | – | – | – |
| Nc1ccn(C[C@@H](CO)OCP(=O)(O)O)c(=O)n1.O.O [CIDOFOVIR] | 0.13 | 0.13 | > 400 | 0.13 | 0.13 | 21.3 | 21.3 | – | – | – | – | – | – | – | – | – | – |
| O=C1NC(c2ccccc2)C(=O)N1C1CCCC1 (configuration not stated) | – | – | ≥ 20 | > 4 | > 20 | – | 27.4 (≈ 112 µM) | > 100 | > 100 | > 100 | > 4 | > 200 | 9 (≈ 36.8 µM) | > 200 | > 100 | 22 | > 100 |
| CC(C)C1NC(=O)N(C2CCCC2)C1=O (configuration not stated) | – | – | > 100 | > 100 | > 100 | – | > 50 | > 100 | 98 | > 100 | > 84 | > 200 | > 90 | > 200 | > 100 | > 100 | > 100 |
| O=C1NC(c2ccccc2)C(=O)N1Cc1ccccc1 (configuration not stated) | – | – | 100 | 4 (≈ 15 µM) | 7.6 (≈ 28.5 µM) | – | 12.5 (≈ 46.9 µM) | 78.9 | 82.9 | 68.9 | 15 (≈ 56.3 µM) | > 200 | 11 (≈ 41.3 µM) | > 200 | > 100 | 3.3 | 96.8 |
| CC(C)C1NC(=O)N(C2CCCCC2)C1=O (configuration not stated) | – | – | ≥ 100 | 41 (≈ 183 µM) | 45 (≈ 201 µM) | – | > 50 | > 100 | 100 | > 100 | 45 (≈ 201 µM) | > 200 | 29 (≈ 129 µM) | > 200 | > 100 | > 100 | > 100 |
| O=C(C(NC(=O)n1nnc2ccccc21)c1ccccc1)N1CCCCC1 (configuration not stated) | – | – | 200 | > 80 | > 80 | – | 188 (≈ 517 µM) | ≥ 100 | > 100 | ≥ 100 | > 80 | 82 | > 80 | 82 | > 100 | 67.4 | > 100 |
